# In publication PMC7397737 (Chemical research in toxicology, 2019):
# Several values for one entry are separate records, joined by “and”; a condition that tells them apart may be missing. Identical values can stand only once.
# T1: human recombinant CYP1A1 (Homo sapiens, UniProt P04798)
# T1 sequence (P04798 1-512): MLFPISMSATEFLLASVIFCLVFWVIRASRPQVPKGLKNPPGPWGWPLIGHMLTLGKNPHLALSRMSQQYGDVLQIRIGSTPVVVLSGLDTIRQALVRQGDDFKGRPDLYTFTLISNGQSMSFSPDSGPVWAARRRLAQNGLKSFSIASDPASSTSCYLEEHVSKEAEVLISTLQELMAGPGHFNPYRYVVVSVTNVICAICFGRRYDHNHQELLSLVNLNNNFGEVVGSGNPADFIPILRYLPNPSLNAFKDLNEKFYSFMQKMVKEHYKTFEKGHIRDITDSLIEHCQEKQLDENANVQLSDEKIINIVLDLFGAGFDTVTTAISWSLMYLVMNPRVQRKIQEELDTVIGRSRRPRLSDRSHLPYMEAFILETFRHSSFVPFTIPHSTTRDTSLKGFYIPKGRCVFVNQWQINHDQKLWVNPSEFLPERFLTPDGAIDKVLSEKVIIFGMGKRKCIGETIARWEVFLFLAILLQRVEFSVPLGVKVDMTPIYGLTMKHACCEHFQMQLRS
# T2: human recombinant CYP2A6 (Homo sapiens, UniProt P11509)
# T2 sequence (P11509 1-494): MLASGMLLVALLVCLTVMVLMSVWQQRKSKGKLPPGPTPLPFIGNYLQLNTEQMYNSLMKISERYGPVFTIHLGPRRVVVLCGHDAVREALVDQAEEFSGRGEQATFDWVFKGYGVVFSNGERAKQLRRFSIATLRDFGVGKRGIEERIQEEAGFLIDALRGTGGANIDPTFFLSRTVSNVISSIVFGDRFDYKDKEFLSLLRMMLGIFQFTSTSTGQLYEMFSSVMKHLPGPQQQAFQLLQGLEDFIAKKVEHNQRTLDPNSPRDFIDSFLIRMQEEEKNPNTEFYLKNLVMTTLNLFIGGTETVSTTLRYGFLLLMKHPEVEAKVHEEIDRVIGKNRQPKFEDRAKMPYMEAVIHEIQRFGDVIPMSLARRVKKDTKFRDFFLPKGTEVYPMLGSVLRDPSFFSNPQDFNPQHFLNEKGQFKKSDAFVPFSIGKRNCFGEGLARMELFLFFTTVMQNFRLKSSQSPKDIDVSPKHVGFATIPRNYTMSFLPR
# B1: human recombinant CYP1A1 (Homo sapiens) (protein)
# chain: MLFPISMSATEFLLASVIFCLVFWVIRASRPQVPKGLKNPPGPWGWPLIGHMLTLGKNPHLALSRMSQQYGDVLQIRIGSTPVVVLSGLDTIRQALVRQGDDFKGRPDLYTFTLISNGQSMSFSPDSGPVWAARRRLAQNGLKSFSIASDPASSTSCYLEEHVSKEAEVLISTLQELMAGPGHFNPYRYVVVSVTNVICAICFGRRYDHNHQELLSLVNLNNNFGEVVGSGNPADFIPILRYLPNPSLNAFKDLNEKFYSFMQKMVKEHYKTFEKGHIRDITDSLIEHCQEKQLDENANVQLSDEKIINIVLDLFGAGFDTVTTAISWSLMYLVMNPRVQRKIQEELDTVIGRSRRPRLSDRSHLPYMEAFILETFRHSSFVPFTIPHSTTRDTSLKGFYIPKGRCVFVNQWQINHDQKLWVNPSEFLPERFLTPDGAIDKVLSEKVIIFGMGKRKCIGETIARWEVFLFLAILLQRVEFSVPLGVKVDMTPIYGLTMKHACCEHFQMQLRS
# B2: human recombinant CYP2C19 (Homo sapiens) (protein)
# chain: MDPFVVLVLCLSCLLLLSIWRQSSGRGKLPPGPTPLPVIGNILQIDIKDVSKSLTNLSKIYGPVFTLYFGLERMVVLHGYEVVKEALIDLGEEFSGRGHFPLAERANRGFGIVFSNGKRWKEIRRFSLMTLRNFGMGKRSIEDRVQEEARCLVEELRKTKASPCDPTFILGCAPCNVICSIIFQKRFDYKDQQFLNLMEKLNENIRIVSTPWIQICNNFPTIIDYFPGTHNKLLKNLAFMESDILEKVKEHQESMDINNPRDFIDCFLIKMEKEKQNQQSEFTIENLVITAADLLGAGTETTSTTLRYALLLLLKHPEVTAKVQEEIERVIGRNRSPCMQDRGHMPYTDAVVHEVQRYIDLIPTSLPHAVTCDVKFRNYLIPKGTTILTSLTSVLHDNKEFPNPEMFDPRHFLDEGGNFKKSNYFMPFSAGKRICVGEGLARMELFLFLTFILQNFNLKSLIDPKDLDTTPVVNGFASVPPFYQLCFIPV
# B3: human recombinant CYP1A2 (Homo sapiens) (protein)
# chain: MALSQSVPFSATELLLASAIFCLVFWVLKGLRPRVPKGLKSPPEPWGWPLLGHVLTLGKNPHLALSRMSQRYGDVLQIRIGSTPVLVLSRLDTIRQALVRQGDDFKGRPDLYTSTLITDGQSLTFSTDSGPVWAARRRLAQNALNTFSIASDPASSSSCYLEEHVSKEAKALISRLQELMAGPGHFDPYNQVVVSVANVIGAMCFGQHFPESSDEMLSLVKNTHEFVETASSGNPLDFFPILRYLPNPALQRFKAFNQRFLWFLQKTVQEHYQDFDKNSVRDITGALFKHSKKGPRASGNLIPQEKIVNLVNDIFGAGFDTVTTAISWSLMYLVTKPEIQRKIQKELDTVIGRERRPRLSDRPQLPYLEAFILETFRHSSFLPFTIPHSTTRDTTLNGFYIPKKCCVFVNQWQVNHDPELWEDPSEFRPERFLTADGTAINKPLSEKMMLFGMGKRRCIGEVLAKWEIFLFLAILLQQLEFSVPPGVKVDLTPIYGLTMKHARCEHVQARLRFSIN
# B4: human recombinant CYP2A6 (Homo sapiens) (protein)
# chain: MLASGMLLVALLVCLTVMVLMSVWQQRKSKGKLPPGPTPLPFIGNYLQLNTEQMYNSLMKISERYGPVFTIHLGPRRVVVLCGHDAVREALVDQAEEFSGRGEQATFDWVFKGYGVVFSNGERAKQLRRFSIATLRDFGVGKRGIEERIQEEAGFLIDALRGTGGANIDPTFFLSRTVSNVISSIVFGDRFDYKDKEFLSLLRMMLGIFQFTSTSTGQLYEMFSSVMKHLPGPQQQAFQLLQGLEDFIAKKVEHNQRTLDPNSPRDFIDSFLIRMQEEEKNPNTEFYLKNLVMTTLNLFIGGTETVSTTLRYGFLLLMKHPEVEAKVHEEIDRVIGKNRQPKFEDRAKMPYMEAVIHEIQRFGDVIPMSLARRVKKDTKFRDFFLPKGTEVYPMLGSVLRDPSFFSNPQDFNPQHFLNEKGQFKKSDAFVPFSIGKRNCFGEGLARMELFLFFTTVMQNFRLKSSQSPKDIDVSPKHVGFATIPRNYTMSFLPR
# Columns and labels:
# [1] = test system: C57BL/6J mice; assay: Experiment 3: high-oleic acid diet with 1′-hydroxyelemicin in mice; type: in vivo, mouse; settings: high-oleic acid diet + 100 mg/kg 1′-hydroxyelemicin 3 days
# [2] = test system: stearoyl-CoA desaturase 1 (SCD1); assay: Hepatic Scd1 mRNA; type: in vivo, mouse; settings: for mRNA levels of Scd1 in liver: qPCR, vs control mice
# Summary of the method: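 C57BL/6J mice (n = 6; n = 4 in SCD1-inhibitor study) gavaged with test compound 100 mg/kg every 24 h ×3, vehicle 0.5% CMC-Na. Where used, SCD1 inhibitor (DMSO/Tween 80/saline 1:2:97) was given i.p. twice daily, 10 mg/kg/day, starting before first dose. Liver flash-frozen. Western: RIPA/PMSF lysate, 10 μg protein, 10% SDS-PAGE, PVDF, ECL detection. mRNA by qRT-PCR.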
# [3] = test system: C57BL/6J mice; assay: Experiment 4: SCD1 suppression by A939572 with 1′-hydroxyelemicin in mice; type: in vivo, mouse; settings: A939572 10 mg/kg/day i.p. + 100 mg/kg 1′-hydroxyelemicin
# [4] = test system: CYPs in pooled mouse liver microsomes (MLMs); assay: Chemical inhibition of 1′-hydroxyelemicin formation in liver microsomes; type: in vitro ADME; settings: inhibitor 10 μM (CYP3A4); 50 μM elemicin; MLMs 0.5 mg/mL; 40 min
# [5] = test system: C57BL/6J mice; assay: Experiment 6: elemicin versus 1′-hydroxyelemicin toxicity at the same dose; type: in vivo, mouse
# [6] = mouse, in vivo, 100 mg/kg
# [7] = test system: C57BL/6J mice; assay: Experiment 1: toxicity of elemicin in mice, 3 weeks; type: in vivo, mouse
# [8] = target: T1, human recombinant CYP1A1; assay: Kinetics of elemicin 1′-hydroxylation by recombinant CYP1A1; type: in vitro ADME
# [9] = target: T2, human recombinant CYP2A6; assay: Kinetics of elemicin 1′-hydroxylation by recombinant CYP2A6; type: in vitro ADME
# [10] = substrate: C=CCc1cc(OC)c(OC)c(OC)c1; assay: Kinetics of elemicin 1′-hydroxylation by recombinant CYP1A1; type: in vitro ADME, human; settings: other: 1′-hydroxyelemicin formation from elemicin, mean ± SD
# [11] = substrate: C=CCc1cc(OC)c(OC)c(OC)c1; assay: Kinetics of elemicin 1′-hydroxylation by recombinant CYP2C19; type: in vitro ADME, human; settings: other: 1′-hydroxyelemicin formation from elemicin, mean ± SD
# [12] = substrate: C=CCc1cc(OC)c(OC)c(OC)c1; assay: Kinetics of elemicin 1′-hydroxylation by recombinant CYP1A2; type: in vitro ADME, human; settings: other: 1′-hydroxyelemicin formation from elemicin, mean ± SD
# [13] = substrate: C=CCc1cc(OC)c(OC)c(OC)c1; assay: Kinetics of elemicin 1′-hydroxylation by recombinant CYP2A6; type: in vitro ADME, human; settings: other: 1′-hydroxyelemicin formation from elemicin, mean ± SD
# [14] = 1′-hydroxyelemicin 100 mg/kg oral, 3 days
# [15] = elemicin 500 mg/kg oral, 3 weeks
# [16] = 500 mg/kg oral every 24 h for 3 weeks, vs control group
# [17] = 500 mg/kg oral, 3 weeks, vs control group
molecule,measurement,setting,value
CCCCCCCC/C=C\CCCCCCCC(=O)O [oleic acid],"16:1-LPC, 18:1-LPC and 18:2-LPC levels in plasma",[1],ameliorated the decrease
same,ratios of 18:1-LPC to 18:0-LPC and 16:1-LPC to 16:0-LPC in plasma,[1],increased to normal level
same,hepatic TG content,[1]; vs control mice,still higher than that of control mice
same,liver size,[1]; vs control mice,still higher than that of control mice
CNC(=O)c1cccc(NC(=O)N2CCC(Oc3ccccc3Cl)CC2)c1 [A939572],SCD1 expression in liver (Western blot),"[2]; A939572 10 mg/kg/day i.p. + 100 mg/kg 1′-hydroxyelemicin, A + E′ group",significantly decreased
same,levels of monounsaturated-LPCs in plasma,[3]; A + E′ group,further decreased
same,TG levels in plasma,[3]; A + E′ vs E′ group,markedly elevated
same,ratio of unsaturated-LPCs to saturated-LPCs,[3]; A + E′ vs E′ group,significantly reduced
CC(=O)N1CCN(c2ccc(OCC3COC(Cn4ccnc4)(c4ccc(Cl)cc4Cl)O3)cc2)CC1 (centres unmarked) [ketoconazole],inhibitory effect against 1′-hydroxyelemicin generation,[4],relative higher inhibitory effects
C=CC(O)c1cc(OC)c(OC)c(OC)c1 (centres unmarked) [1′-hydroxyelemicin],liver index compared with the same dose of elemicin,"[5]; mouse, in vivo",higher
same,SCD1 protein in liver (Western blot),[2]; [14],decreased
same,mRNA levels of Scd1 in liver,[2]; [14],clearly decreased
same,GSH adduct in urine,[6],observed in the urine
"C=CCc1cc(OC)c(OC)c(OC)c1 [elemicin, 3,4,5-trimethoxyallylbenzene]",hepatomegaly,"[5]; 100 mg/kg for 3 days, mice",did not result in hepatomegaly
same,SCD1 protein in liver (Western blot),[2]; [15],decreased
same,mRNA levels of Scd1 in liver,[2]; [15],clearly decreased
same,histopathological analysis of hepatic tissue,"[7]; 500 mg/kg oral every 24 h for 3 weeks, H&E","cytoplasmic pale staining, hepatocyte swelling and the cytoplasm seemed abnormal around the central vein"
same,TG levels in liver,[7]; [16],significantly elevated
same,TG levels in plasma,[7]; [16],significantly elevated
same,liver weights (hepatic index),[7]; [16],increased
same,serum ALT,[7]; [16],no significant changes
same,total plasma GSH and GSSG,[7]; [16],reduced
same,ratios of 18:1-LPC to 18:0-LPC and 16:1-LPC to 16:0-LPC in plasma,[7]; [17],dramatically reduced
same,saturated LPC (18:0-LPC) in plasma,[7]; [17],significantly increased
same,"unsaturated LPCs (18:1-, 18:2-, 16:1-, 20:4-LPC) in plasma",[7]; [17],obviously reduced
same,Vmax,[8],1.80 ± 0.045 nmol ● min^−1 nmol ● CYP^−1
same,in vitro catalytic efficiency,[8]; Vmax/Km × 1000 μL,140.062 μL min^−1 nmol P450^−1
same,Vmax,"[9]; 1′-hydroxyelemicin formation from elemicin, mean ± SD",0.524 ± 0.110 nmol min^−1 nmol P450^−1
same,in vitro catalytic efficiency,[9]; Vmax/Km × 1000 μL,0.520 μL min^−1 nmol P450^−1
B1,Km,[10],12.9 ± 1.26 µM and 12.880 ± 1.265 µM
same,kcat/Km,[10],140 μL min^−1 nmol CYP^−1
B2,Km,[11],43.430 ± 3.613 µM
same,kcat,[11],0.00792 ± 0.0002 s⁻¹
same,kcat/Km,[11],182 M⁻¹ s⁻¹
B3,Km,[12],15.850 ± 3.067 µM
same,kcat,[12],0.0067 ± 0.00035 s⁻¹
same,kcat/Km,[12],423 M⁻¹ s⁻¹
B4,Km,[13],1007.000 ± 293.000 µM
